Source: PubChem BioAssay (The Scripps Research Institute Molecular Screening Center)
Rows were chosen to be rich in hits. Some 1.9% of all compounds tested hit in one or more screens of this group.
HCV NS3 hel inh: inhibitors of HCV NS3 helicase, primary screen, biochemical, Cy5 molecular beacon fluorescence. NS3 helicase DNA unwinding. inhibition, % at 10.9 µM. actives 0.56% (n = 290,000). Hepatitis C virus NS3 helicase;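 active means inhibition above the mean of all tested compounds plus 3 SD, set per campaign, cut at about 35% in these data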;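 further: 0% = DMSO wells and 100% = thioflavine S control wells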
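Assay system – hepatitis C virus NS3 helicase domain fragment enzyme · Buffer or medium – MOPS pH 6.5, MgCl2, DTT, Tween20, BSA · Reagent – Cy5/quencher beacon DNA duplex and ATP to start · Compound – single 10.9 µM dose · Timing – 1 h at 25 °C · Technique – Cy5 beacon fluorescence read at start and 1 h · Measure – % inhibition of unwinding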
ZTA counter: blocks Epstein-Barr virus ZTA, an EBNA-1 counter-screen. P03206. ZTA-DNA binding, fluorescence polarization. inhibition, % at 11 µM. actives 0.15% (n = 320,000); in the data active means inhibition above about 33%
Target sequence (P03206 whole entry, looked up): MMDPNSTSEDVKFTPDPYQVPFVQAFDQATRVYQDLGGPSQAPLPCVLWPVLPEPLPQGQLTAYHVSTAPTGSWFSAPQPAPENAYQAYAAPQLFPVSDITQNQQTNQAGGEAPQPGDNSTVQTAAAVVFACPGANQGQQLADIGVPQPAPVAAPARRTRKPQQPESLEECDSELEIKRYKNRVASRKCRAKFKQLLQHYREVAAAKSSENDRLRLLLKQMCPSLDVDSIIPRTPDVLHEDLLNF
core dimer inh: inhibitors of HCV core protein dimerization, primary screen, biochemical, TR-FRET, high-throughput. actives 0.33% (n = 300,000). AID 1899, 2009. inhibition, % at 5 µM. TR-FRET GST/Flag-core106 dimerization, 1536-well;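 active means inhibition above the mean of all tested compounds plus 3 SD, set per screening campaign, cut at about 45% in these data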
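Material: Tagged HCV core106 pair (GST and Flag) | Amount: GST-core106 13.5 nM, Flag-core106 17 nM | Medium: KF-containing HEPES buffer, pH 7.45, DTT, CHAPS, BSA | Reagent: Eu donor and XL665 acceptor anti-tag antibodies | Schedule: 4 h at 22.5 °C | Technique: Time-resolved FRET, ex 340 nm, em 617 and 671 nm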
EBNA-1 inhibitor: EBNA-1 DNA-binding inhibitors, primary screen, biochemical, fluorescence polarization; actives 0.34% (n = 300,000); AID 1950, 2009; inhibition, % at 14.8 µM; in the data active means inhibition above about 28%
PP1 counter: PP1-alpha phosphatase inhibitors, primary screen, counter-screen for PP5 inhibitor project, biochemical, fluorescence, OMFP substrate, single point | Serine/threonine-protein phosphatase PP1-alpha catalytic subunit (Homo sapiens), P62136 | inhibition, % at 6.7 µM | purified PP1alpha | actives 0.9% (n = 320,000);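 active means inhibition above the mean inhibition of all tested compounds plus 3 SD, computed separately for each screening campaign, cut at about 15% in these data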
Target sequence (P62136 whole entry, looked up): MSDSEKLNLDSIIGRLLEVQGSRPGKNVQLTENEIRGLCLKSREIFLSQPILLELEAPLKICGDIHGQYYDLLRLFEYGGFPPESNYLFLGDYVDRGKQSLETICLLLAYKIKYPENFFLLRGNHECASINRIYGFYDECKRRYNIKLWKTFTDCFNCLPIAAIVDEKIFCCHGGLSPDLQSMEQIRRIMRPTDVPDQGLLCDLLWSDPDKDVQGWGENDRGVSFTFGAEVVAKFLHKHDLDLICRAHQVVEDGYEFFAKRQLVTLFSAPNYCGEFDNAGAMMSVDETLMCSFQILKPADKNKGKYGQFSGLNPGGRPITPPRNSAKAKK
NS3 hel confirm: HCV NS3 helicase inhibitors, retest, confirmation, biochemical, Cy5 molecular beacon fluorescence, triplicate. shares compounds with HCV NS3 hel inh. inhibition, % at 10.9 µM. NS3 helicase DNA unwinding. actives 31% (n = 1,600). AID 1943, 2009;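 active means inhibition above the mean of all tested compounds plus 3 SD, cutoff set per campaign, cut at about 36% in these data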
FID counter trip: compounds displacing fluorescent DNA intercalator, artefact control for HCV NS3 helicase inhibitor project, biochemical, FID fluorescence, triplicate; shares compounds with HCV NS3 hel inh; DNA fluorescent intercalator displacement; inhibition, % at 7.9 µM; actives 4% (n = 1,600); AID 1945, 2009; in the data active means inhibition above about 37%;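 further: 0% = vehicle and 100% = reference compound; higher means more displacement of ethidium bromide from the DNA hairpin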
FID counter DR: compounds displacing fluorescent intercalator from DNA, dose response, counter-screen for HCV NS3 helicase inhibitor project, biochemical, fluorescence. shares compounds with HCV NS3 hel inh. fluorescent intercalator displacement from DNA. AID 2172, 2009. IC50, µM. 120 tested, under 10 active; call rule not given here
Numbers without * were called inactive; · = no result shown; + = active, no number.

SMILES | HCV NS3 hel inh | ZTA counter | core dimer inh | EBNA-1 inhibitor | PP1 counter | NS3 hel confirm | FID counter trip | others
O=C(c1cc(COc2ccccc2)on1)N1CCCC(CN2CCOCC2)C1 (stereo not given) | -2.4 | -8.4 | 4.3 | 9.0 | -3.0 | · | ·
CCN1CCc2c(sc(N)c2C#N)C1 | -0.9 | 6.0 | -4.6 | 5.8 | -0.5 | · | ·
Cc1cc(NC(c2cccnc2)c2ccc3cccnc3c2O)no1 (stereo not given) | -6.5 | -12.6 | -5.2 | 5.4 | -0.5 | · | ·
CNc1ccc(Br)cc(C(=O)/C=C/c2ccc3c(c2)OCO3)c1=O | 54.0* | -8.2 | 55.5* | 3.0 | 0.7 | 44.7* | 4.2
COC(=O)c1c(NC(=O)CSc2nc3ccccc3c(=O)n2-c2ccccc2)sc(C)c1C | 48.2* | 11.5 | 27.7 | 4.5 | -2.9 | 9.7 | -19.6
CCCOC(=O)Nc1sc2c(c1C(N)=O)CCCC2 | -0.2 | -2.2 | -0.2 | -4.1 | -1.1 | · | ·
O=C(/C=C/c1ccccc1Cl)c1ccccc(=O)c1O | 44.1* | 10.3 | 6.9 | 2.2 | 13.3 | 77.8* | 32.6 | FID counter DR=>79.4
O=C(N/N=C/c1ccccc1)c1ccc(NC(=O)c2ccc(F)cc2)cc1 | 38.4* | -21.3 | -1.1 | -4.7 | 9.6 | -8.9 | 0.8
Cc1cc(C(=O)CSc2nc3ccccc3c(=O)n2C)c(C)n1Cc1ccc2c(c1)OCO2 | 40.0* | 14.5 | 27.4 | 9.6 | 0.3 | 2.0 | -18.2
NC(=S)N/N=C\c1c(OCc2ccccc2Cl)ccc2ccccc12 | 36.3* | 5.3 | 5.1 | -19.1 | -9.8 | 12.4 | -21.0
Clc1ccccc1C1=CC(c2ccco2)n2ncnc2N1 (stereo not given) | 41.3* | -6.4 | -3.0 | 7.0 | -0.8 | 5.0 | -11.7
CCn1cc(C(=O)O)c(=O)c2cc(F)c(N3CCN(C(=S)NC(=O)c4ccccc4Cl)CC3)cc21 | 0.4 | 1.3 | 2.6 | 4.5 | -1.1 | · | ·
CCc1ccc(N2CC(C(=O)OCC(=O)NNC(=O)c3ccccc3)CC2=O)cc1 (stereo not given) | · | 4.1 | 1.1 | 4.6 | -3.9 | · | ·
O=C(Cn1nc(-c2ccco2)ccc1=O)Nc1ccc(Br)cc1 | 40.0* | 1.9 | 9.2 | -20.1 | 1.9 | -16.4 | -3.8
CC(C)NC(=O)CN(C(=O)CCC(=O)Nc1nccs1)c1ccc(C(C)C)cc1 | 5.2 | -16.0 | 7.7 | -6.2 | -5.7 | · | ·
CCOc1ccc(C(=O)N2CCN(c3cnn(-c4ccccc4)c(=O)c3Cl)CC2)cc1 | 40.0* | 2.6 | -25.1 | -1.8 | 2.5 | -3.7 | -53.4
O=C(CNC(=O)c1ccccc1Cl)NCC(c1cccs1)N1CCOCC1 (stereo not given) | · | -4.6 | 5.4 | 5.0 | -4.6 | · | ·
O=C(CCS(=O)(=O)c1ccccc1)Nc1ccccn1 | 13.9 | -3.2 | -22.0 | -6.7 | 5.2 | · | ·
Cc1cccc(NC(=S)Nc2ccc(N3CCOCC3)cc2)c1C | 40.2* | -1.1 | -5.6 | -3.8 | -3.2 | -13.9 | -1.6
CCS(=O)(=O)C1=NN2C(=N)/C(=C\c3ccc(OCCOc4cccc(OC)c4)c(OC)c3)C(=O)N=C2S1 | 46.4* | -9.8 | 32.7 | 11.5 | 16.1* | 63.0* | 13.1
CC(=O)Nc1ccccc1OCC(=O)c1cc(C)n(Cc2cccs2)c1C | -1.2 | 17.2 | 4.8 | 2.7 | 2.6 | · | ·
CCOC(=O)C1CCN(S(=O)(=O)c2cc3c(cc2C)NC(=O)CO3)CC1 | -8.2 | 6.6 | -3.6 | -2.0 | -2.5 | · | ·
O=C(O)CN1C(=O)/C(=C\c2cc(Br)ccc2OCc2ccc(Cl)cc2Cl)SC1=S | 75.8* | 0.8 | 22.0 | -11.9 | -2.7 | 85.6* | 52.3*
CC(C)Cc1nnc(NC(=O)CCC(=O)NCc2ccccc2Cl)s1 | 6.2 | -2.5 | -1.4 | 5.6 | 0.4 | · | ·
O=C(CNC(=O)c1ccccn1)N=Nc1c(O)[nH]c2ccccc12 | -1.7 | 4.8 | 5.7 | 3.1 | -0.3 | · | ·
SMILES | HCV NS3 hel inh | ZTA counter | core dimer inh | EBNA-1 inhibitor | PP1 counter | NS3 hel confirm | FID counter trip | others
CC(C)S(=O)(=O)C1=NSC2=NC(=O)/C(=C\c3ccc(-c4cccc(C(=O)O)c4)o3)C(=N)N21 | 21.6 | · | · | · | · | · | ·
O=S(=O)(Nc1nc2ccccc2nc1NCC1CCCO1)c1ccc(F)cc1 (stereo not given) | 41.5* | -3.1 | -0.1 | -9.7 | -6.0 | -6.0 | -28.9
COC(=O)c1ccc(CN2CCN(CC(C)C)C(CCO)C2)cc1 (stereo not given) | 38.3* | -10.0 | -3.2 | 6.6 | -4.1 | -15.9 | 0.0
CSCCC(NC(=O)c1cncc(Br)c1)C(=O)O (stereo not given) | 39.8* | 2.0 | -0.6 | -5.0 | -12.1 | 0.0 | -2.9
O=C(NC(Cc1ccccc1)C(=O)O)/C(=C\c1ccco1)NC(=O)c1ccc(Br)cc1 (stereo not given) | 23.2 | -9.7 | 2.5 | -2.7 | 0.6 | · | ·
CC(C)NCC(O)c1ccc2ccccc2c1 (stereo not given) | · | 9.1 | 9.9 | 3.9 | 4.7 | · | ·
O=C(COc1ccc2ccccc2c1)N[C@@H](C(=O)O)c1ccc(O)cc1 | 43.1* | -6.0 | -6.8 | -8.9 | 5.5 | -29.3 | -3.5
COc1ccc(OC)c(NC(=O)CN2C(=O)C3(OCCCO3)c3ccccc32)c1 | 54.4* | -3.1 | 1.8 | 5.6 | -1.7 | -1.8 | -22.1
O=C(N/N=C/c1cccc(O)c1)c1ccc(NC(=O)C2CCCCC2)cc1 | -0.4 | · | · | · | · | · | ·
COc1ccc(C2=NCCn3nc4ccccc4c32)cc1 | · | 10.3 | 1.2 | 8.2 | -1.5 | · | ·
Cc1ccc(-c2csc(NC(=O)c3ccccc3Cl)c2C(=O)O)cc1 | 38.6* | 11.5 | 14.6 | 19.8 | 3.2 | 77.0* | 7.2
Cc1cccc(-c2oc3ccc(-c4ccc5c(c4)OCO5)cc3c2/C=C/c2ccc(N)cc2)c1 | 45.2* | 4.8 | 0.8 | 5.1 | 0.8 | -7.9 | 17.2
C/C=C/C(O)c1ccc2ccccc2c1 (stereo not given) | 41.0* | 0.9 | -4.5 | -1.7 | -4.7 | 0.1 | 4.4
COc1ccc(S(=O)(=O)N2CCN(C(=O)COc3ccc(C)c(C)c3)CC2)cc1OC | -3.4 | 8.1 | 8.3 | -1.7 | -0.4 | · | ·
CCc1nnc(NS(=O)(=O)c2ccc(N/C=C\C(=O)c3cccc4ccccc34)cc2)s1 | 54.8* | 15.8 | 14.3 | 13.9 | 8.0 | 33.1 | 14.5
CCC1=NN2C(=N)/C(=C\c3cccn3-c3ccc(Cl)cc3)C(=O)N=C2S1 | 4.1 | -7.3 | 42.4 | 0.7 | -3.1 | · | ·
O=C(O)/C(=C\c1ccco1)NC(=O)c1cccc2ccccc12 | 53.2* | -1.4 | 0.4 | 0.1 | 3.5 | -7.5 | 0.8
